Assay outcomes as filed in PubChem BioAssay.
Rows were chosen to be rich in hits. Some 1.5% of all compounds tested hit in one or more screens of this group.
Rev-erbA mod: modulates human Rev-erb alpha binding to DNA; Rev-erbα–FITC-DNA binding, fluorescence polarization, 90 min; activity, % at 10 µM; 370,000 tested, 0.79% active; AID 1259318;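 active = activity above about 14%, limit read from the data; passing the limit was not always enough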;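 also: 0% = DMSO wells with 35 nM protein and 100% = DMSO wells with 750 nM protein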
NR2E3 ag-1: agonists of human nuclear receptor NR2E3; AID 2300; GST-NR2E3/biotin-RetCOR TR-FRET, 1536-well; 320,000 tested, 0.12% active; inhibition of corepressor binding, % at 4.78 µM;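 active = percent inhibition above the cutoff of mean plus 3 SD of all tested compounds, set per screening campaign, cut at about 20% in these data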;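 also: 0% = DMSO wells and 100% = biotin wells as full block of FRET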
Target sequence (Q9Y5X4 whole entry, looked up): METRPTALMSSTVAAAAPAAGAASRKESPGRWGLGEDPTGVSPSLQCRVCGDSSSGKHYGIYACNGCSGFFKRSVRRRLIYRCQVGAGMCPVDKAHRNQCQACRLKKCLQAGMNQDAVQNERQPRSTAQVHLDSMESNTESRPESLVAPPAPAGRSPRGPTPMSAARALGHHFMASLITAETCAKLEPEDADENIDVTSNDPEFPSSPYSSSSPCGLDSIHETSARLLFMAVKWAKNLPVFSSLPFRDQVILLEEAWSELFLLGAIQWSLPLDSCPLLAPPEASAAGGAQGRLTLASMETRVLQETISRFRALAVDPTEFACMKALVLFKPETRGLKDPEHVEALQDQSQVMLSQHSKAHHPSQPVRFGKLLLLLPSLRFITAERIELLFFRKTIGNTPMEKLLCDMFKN
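system = GST-tagged NR2E3 plus biotinylated RetCOR corepressor | input = 1.35 nM GST-NR2E3 | also added = 7 nM biotin-RetCOR | schedule = 5 h incubation at 4 °C | measured by = TR-FRET with europium anti-GST and streptavidin-D2, 340 nm excitation | read-out = percent loss of FRET ratio relative to control wells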
NR2E3 ag-2: activates human NR2E3 receptor | inhibition of corepressor binding, % at 3.98 µM | CHO-S Gal4-NCOR/VP16-NR2E3 two-hybrid, luciferase | 360,000 tested, 0.35% active | Q9Y5X4;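 active = inhibition above the mean of all tested compounds plus 3 SD, cut at about 70% in these data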;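 also: 0% = DMSO with NR2E3 transfected cells and 100% = cells lacking NR2E3 construct; higher means lower luciferase signal from less NR2E3 corepressor binding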
PG9 binder: small molecules binding HIV-1 gp120 antibody PG9; TR-FRET gp120-PG9 antibody binding; inhibition, % at 6.7 µM; 360,000 tested, 0.43% active; in the data active = inhibition above about 8.5%
Rev-erbA confirm: confirmation of modulators of human Rev-erb alpha DNA binding. Rev-erb alpha FITC-DNA binding, fluorescence polarization, 90 min. 3,000 tested, 61% active. shares compounds with Rev-erbA mod. AID 1259319. activation, % at 25 µM;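 active = activation at or above a set limit, or at least 3 SD above the negative control mean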;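 also: 0% = 35 nM protein with DMSO and 100% = 750 nM protein high control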
RORg DNA counter: RORgamma DNA-binding activity, dose-response counter-screen. shares compounds with Rev-erbA mod. purified RORgamma protein-FITC-DNA binding, fluorescence polarization. IC50, µM. 910 tested, 8% active;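 active = Compounds whose fitted half-maximal concentration for disrupting protein-DNA binding is below 10 micromolar; the record names Rev-erb in its text, so the target is in doubt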
* marks the source's active call; other numbers are inactive results; i = inactive; . = not tested or not shown.

SMILES	Rev-erbA mod	NR2E3 ag-1	NR2E3 ag-2	PG9 binder	Rev-erbA confirm	others
Clc1ccc(-c2nn3c(-c4ccccc4)nnc3s2)cc1	24*	2	-15	3	15
Cc1nnc(NC(=O)c2c(-c3ccccc3)noc2C)s1	-2	1	1	-1	.
O=C(CSc1nnc(-c2cnccn2)n1-c1ccccc1)c1ccccc1Br	-6	.	.	.	.
COC(=O)c1cc(S(=O)(=O)N2CCCN(C(C)=O)CC2)cn1C	-7	.	.	.	.
Cc1nn(Cc2ccc(Cl)cc2)c(C)c1NC(=O)CSc1nc2c(c(C(F)(F)F)n1)CCc1ccccc1-2	32*	0	-26	0	25*
CC(C)C1N=C(NC(=O)OCc2ccccc2)NC1=O (stereo not given) (tested in a mixture with another compound)	3	.	.	.	.
CN(CC(=O)Nc1ccc(Cl)cc1)S(=O)(=O)c1ccc2c(c1)n(C)c(=O)c(=O)n2C	63*	0	-25	0	43*	RORg DNA counter=>40
CCN(CC(=O)Nc1ccc(C#N)cc1)CC(=O)Nc1ccc2c(c1)OCCO2	2	.	2	-1	.
CC(Cl)C(=O)N1CCC(C(=O)NCC2COc3ccccc3O2)CC1 (stereo not given)	1	.	.	.	.
Cc1ccnc(NC(=S)N2CC3CN(c4cccc(C(F)(F)F)c4)CC3C2)c1 (stereo not given)	-5	.	.	.	.
CNC(=O)c1ccsc1NC(=O)CS(=O)(=O)c1ccccc1	-2	-2	-33	-1	.
N#Cc1nnn2c1nc(N)c1c(Cl)cccc12	37*	.	-29	-1	15*
NNC(=O)c1ccc(CSc2cccc3cccnc23)cc1	3	-3	2	0	.
CCCn1c(N)c(C(=O)CSc2nc3ncc(Cl)cc3[nH]2)c(=O)n(C)c1=O	66*	4	-13	3	17*
O=S1(=O)c2ccc(N3CCC[C@H]3CO)cc2O[C@H]2CCN1C2	-3	.	.	.	.
O=S(=O)(c1ccccc1)N1CCC(n2nnc3cc(F)ccc32)CC1	-9	1	7	1	.
N#CCCN(CCC#N)S(=O)(=O)c1ccc(C(=O)Nc2nc(-c3ccccc3)c(C(=O)c3ccccc3)s2)cc1	189*	2	-33	1	177*	RORg DNA counter=4.1*
CC[C@@H](CO)NCCN[C@@H](CC)CO	-2	.	.	.	.
C=CCC[C@@H](Cc1ccc(F)cc1)C(=O)OC[C@H](C)NC(=O)[C@@H](CC=C)CC(=O)N(CCO)Cc1ccccc1	13*	.	-39	1	-5
COC(=O)[C@H]1C[C@@]2(c3ccccc3)c3ccccc3N[C@H]2N1	0	.	.	.	.
O=c1[nH]c2cc(Br)c(Br)nc2[nH]1	-2	.	.	.	.
CC1=NN(c2ccccc2)C(=O)/C1=C\C=C1\N(C)c2ccccc2C1(C)C	49*	-2	-14	-3	54*	RORg DNA counter=>40
COc1ccc(-c2cc(C(=O)c3c(N)n(C)c(=O)n(C)c3=O)c3ccccc3n2)cc1	5	-2	-84	-3	.
COc1ccc(CCn2c(SCC(=O)Nc3cc(C)on3)nc3ccccc3c2=O)cc1OC	-3	-2	-9	0	.
COc1ccc(S(=O)(=O)N2CCCCCC2)cc1C(=O)Nc1ccccn1	46*	-6	4	0	15
SMILES	Rev-erbA mod	NR2E3 ag-1	NR2E3 ag-2	PG9 binder	Rev-erbA confirm	others
CCc1c(C)c(C#N)c2nc3ccccc3n2c1N(C)C	2	0	-5	0	.
COCOc1ccc(/C=C/C(=O)c2c(OCOC)cc(OCOC)c(CC=C(C)C)c2O)cc1OCOC	.	1	-3	.	.
COC(=O)Cn1c(=NC(=O)c2cccc(OC)c2)sc2cc(OC)ccc21	31*	1	-48	0	23*
CCOC(=O)C1=C(C)NC(=O)NC1c1ccc2c(c1)OCO2 (stereo not given)	-2	2	5	1	.
C=C(C)/C=C1/C(Cc2ccccc2)N(CC2CC2)C(=N)N1C(=O)OCc1ccccc1 (stereo not given)	5	.	.	.	.
CCOC(=O)c1sc(NC(=S)NC(=O)c2ccc(OC)cc2)nc1C	83*	-3	-31	0	65*	RORg DNA counter=>40
CCn1c(=O)n2n(c1=O)[C@H]1C[N+](Cc3ccc4c(c3)OCO4)=C(N)NC1=C(C)C2	9	.	.	.	.
Cc1cccc(-c2cccc3c4c([nH]c23)[C@@H]2C[C@H](N(C)C(=O)c3ccccc3C)[C@H]([C@H](C)O)C(=O)N2CC4)c1	-1	.	.	.	.
Cc1ccc(-n2nc3ccc(NC(=O)c4cccc([N+](=O)[O-])c4C)cc3n2)cc1	26*	1	-76	0	0
Cc1sc2nc(C(C)(C)C)oc(=O)c2c1C	-2	2	6	.	.
Cc1ccc2nc(-c3ccc(NC(=O)CN4C(=O)NC(C)(c5ccc(OC(F)F)cc5)C4=O)cc3)sc2c1 (stereo not given)	24*	0	-131	4	8
COc1ccc(-c2nnc(NC(=O)Cc3ccccc3)s2)c(OC)c1	41*	5	-2	5	19*
O=C(Cn1nc(-c2ccccc2)c2ccccc21)Oc1ccccc1	6	.	.	.	.
O=C(CSc1nnc(-c2ccc3c(c2)OCO3)n1-c1ccccc1)c1ccccc1	25*	-7	-4	-1	18*
Cc1cccc(/C=C(\c2nc3ccccc3[nH]2)S(=O)(=O)c2ccccc2)c1	-1	.	43	-1	.
COc1ccc(CN2C[C@]3(C=C(C)Cn4c(=O)n(-c5ccccc5)c(=O)n43)N=C2NC(=O)c2ccccc2)c(OC)c1	2	.	.	.	.
Cc1ccc(S(=O)(=O)N2CCN(c3ncnc4scc(-c5ccc(F)cc5)c34)CC2)cc1	24*	-5	-28	-1	6
COc1ccc(OC)c2c1sc(=NC(=O)C1COc3ccccc3O1)n2C (stereo not given)	29*	2	-13	-1	21*
COc1c(O)cccc1[C@@H](O)C1CCN(CCc2ccc(F)cc2)CC1	19*	0	7	1	6
O=C(CSc1nc2c(c(=O)[nH]1)CCCC2)N1CCOCC1	2	.	.	.	.
CC(=O)c1sc(NC(=O)COc2ccc(Cl)cc2Cl)nc1C	31*	4	-24	0	1
CCOc1ccc(NC(=O)c2cc3c(=O)n(C)c4ccccc4c3n2C)cc1	41*	1	-14	-1	21*
CCOC(=O)c1c(C)nc2c(c1-c1ccc(OC)c(OC)c1)C(=O)c1ccccc1-2	53*	-3	5	2	47*
CCOC(=O)c1c(NC(=S)Nc2ccc(OC)cc2)sc2c1CCC2	47*	4	-9	-1	37*	RORg DNA counter=>40
COc1cccc(NC(=O)Cn2nnc(C(=O)NCCc3ccccc3)c2N)c1	20*	-1	16	-3	5
CC(C)[C@H](N)C(=O)N1CCC[C@@H]1C(=O)N1CCC2CCN(S(=O)(=O)c3ccccc3)CC21 (stereo not given in full)	2	.	.	.	.
